Data from ChEMBL document CHEMBL4321879, “Novel Class of Colony-Stimulating Factor 1 Receptor Kinase Inhibitors Based on an o-Aminopyridyl Alkynyl Scaffold as Potential Treatment for Inflammatory Disorders” (J Med Chem, 2020).

Key:
[1] = molecular target: Tyrosine-protein kinase ITK/TSK (Homo sapiens) (UniProt Q08881); assay: Inhibition of recombinant human N-terminal His6-tagged ITK (352 to 617 residues) expressed in baculovirus infected Sf21 insect cells at 100 nM using poly (Glu, Tyr)4:1 as substrate measured after 1 hr by ELISA relative to control
Summary of the method: (§1)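 ELISA kinase assay: recombinant kinase added to wells precoated with poly(Glu,Tyr)4:1 and incubated with compound in reaction buffer containing 5 μM ATP, 37 °C for 1 h; wells then washed before antibody detection.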

[2] = molecular target: Epidermal growth factor receptor (Homo sapiens) (UniProt P00533); assay: Inhibition of recombinant human N-terminal GST-tagged EGFR (696 to end residues) expressed in baculovirus infected Sf21 insect cells at 1000 nM using poly (Glu, Tyr)4:1 as substrate measured after 1 hr by ELISA relative to control
Chain of Epidermal growth factor receptor (Homo sapiens) (P00533 whole entry): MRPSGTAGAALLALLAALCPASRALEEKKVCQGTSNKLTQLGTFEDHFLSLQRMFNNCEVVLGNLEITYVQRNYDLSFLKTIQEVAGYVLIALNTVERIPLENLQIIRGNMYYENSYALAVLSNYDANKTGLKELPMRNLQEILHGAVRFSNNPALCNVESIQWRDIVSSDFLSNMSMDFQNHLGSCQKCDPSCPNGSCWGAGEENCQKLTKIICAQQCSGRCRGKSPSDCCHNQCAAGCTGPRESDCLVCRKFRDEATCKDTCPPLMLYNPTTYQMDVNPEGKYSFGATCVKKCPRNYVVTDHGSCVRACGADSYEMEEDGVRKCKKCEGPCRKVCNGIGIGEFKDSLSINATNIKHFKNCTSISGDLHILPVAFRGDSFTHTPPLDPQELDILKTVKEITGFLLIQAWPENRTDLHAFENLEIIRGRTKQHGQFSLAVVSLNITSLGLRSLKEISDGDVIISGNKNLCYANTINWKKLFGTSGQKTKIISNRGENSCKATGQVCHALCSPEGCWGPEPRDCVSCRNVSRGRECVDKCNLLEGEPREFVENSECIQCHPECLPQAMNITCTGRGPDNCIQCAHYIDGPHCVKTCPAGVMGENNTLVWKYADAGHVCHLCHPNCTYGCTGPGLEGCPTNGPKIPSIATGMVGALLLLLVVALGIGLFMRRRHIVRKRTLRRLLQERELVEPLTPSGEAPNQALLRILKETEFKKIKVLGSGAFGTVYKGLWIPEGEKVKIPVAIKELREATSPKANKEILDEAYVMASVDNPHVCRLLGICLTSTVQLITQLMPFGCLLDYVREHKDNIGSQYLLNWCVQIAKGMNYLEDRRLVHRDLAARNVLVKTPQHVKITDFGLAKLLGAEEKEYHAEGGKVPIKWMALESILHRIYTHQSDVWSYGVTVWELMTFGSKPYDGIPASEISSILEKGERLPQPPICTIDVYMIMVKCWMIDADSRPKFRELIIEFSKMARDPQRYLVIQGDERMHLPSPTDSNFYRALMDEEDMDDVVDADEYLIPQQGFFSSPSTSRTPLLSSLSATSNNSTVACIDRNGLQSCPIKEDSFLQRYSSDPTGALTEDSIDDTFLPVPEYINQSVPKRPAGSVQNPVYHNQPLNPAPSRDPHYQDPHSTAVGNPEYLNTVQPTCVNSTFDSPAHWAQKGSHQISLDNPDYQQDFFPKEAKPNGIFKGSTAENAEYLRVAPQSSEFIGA
Summary of the method: (§2)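 Recombinant kinase was incubated with compound in reaction buffer containing 5 μM ATP, in wells precoated with poly(Glu,Tyr) 4:1, for 1 h at 37 °C. Phosphorylation was detected by ELISA.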

[3] = molecular target: T1, Fibroblast growth factor receptor 4 (Homo sapiens, UniProt P22455); assay: Inhibition of recombinant human N-terminal His6-tagged FGFR4 (442 to 755 residues) expressed in baculovirus infected Sf21 insect cells at 1000 nM using poly (Glu, Tyr)4:1 as substrate measured after 1 hr by ELISA relative to control; summary of the method: as §1
T1 sequence (P22455 22-802 limits assumed): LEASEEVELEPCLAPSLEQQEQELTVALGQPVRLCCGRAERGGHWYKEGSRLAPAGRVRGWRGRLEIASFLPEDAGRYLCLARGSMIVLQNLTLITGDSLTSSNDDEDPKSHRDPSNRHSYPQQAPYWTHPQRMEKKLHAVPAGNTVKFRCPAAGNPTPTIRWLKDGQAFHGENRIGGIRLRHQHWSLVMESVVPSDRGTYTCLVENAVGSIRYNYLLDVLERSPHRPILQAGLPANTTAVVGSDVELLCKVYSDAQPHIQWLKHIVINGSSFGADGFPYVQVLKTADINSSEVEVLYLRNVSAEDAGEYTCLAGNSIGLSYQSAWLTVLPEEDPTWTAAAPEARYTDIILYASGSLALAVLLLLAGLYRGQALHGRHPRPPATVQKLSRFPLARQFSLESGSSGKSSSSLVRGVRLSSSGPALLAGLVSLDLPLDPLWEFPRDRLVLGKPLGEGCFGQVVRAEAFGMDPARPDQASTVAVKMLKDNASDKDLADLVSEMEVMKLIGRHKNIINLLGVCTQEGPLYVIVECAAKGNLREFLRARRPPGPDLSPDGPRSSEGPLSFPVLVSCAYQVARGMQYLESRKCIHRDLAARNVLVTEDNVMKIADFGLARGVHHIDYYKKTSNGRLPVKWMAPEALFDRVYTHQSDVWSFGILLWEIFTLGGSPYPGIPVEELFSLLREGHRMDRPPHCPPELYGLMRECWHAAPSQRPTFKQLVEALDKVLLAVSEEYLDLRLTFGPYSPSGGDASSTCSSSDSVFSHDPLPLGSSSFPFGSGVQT

[4] = molecular target: Vascular endothelial growth factor receptor 2 (Homo sapiens) (UniProt P35968); assay: Inhibition of recombinant human VEGFR2 (D1-7) expressed in Spodoptera frugiperda insect cells at 10 nM using poly (Glu, Tyr)4:1 as substrate measured after 1 hr by ELISA relative to control; summary of the method: as §1
Chain of Vascular endothelial growth factor receptor 2 (Homo sapiens) (P35968 whole entry, the tested form may be a part): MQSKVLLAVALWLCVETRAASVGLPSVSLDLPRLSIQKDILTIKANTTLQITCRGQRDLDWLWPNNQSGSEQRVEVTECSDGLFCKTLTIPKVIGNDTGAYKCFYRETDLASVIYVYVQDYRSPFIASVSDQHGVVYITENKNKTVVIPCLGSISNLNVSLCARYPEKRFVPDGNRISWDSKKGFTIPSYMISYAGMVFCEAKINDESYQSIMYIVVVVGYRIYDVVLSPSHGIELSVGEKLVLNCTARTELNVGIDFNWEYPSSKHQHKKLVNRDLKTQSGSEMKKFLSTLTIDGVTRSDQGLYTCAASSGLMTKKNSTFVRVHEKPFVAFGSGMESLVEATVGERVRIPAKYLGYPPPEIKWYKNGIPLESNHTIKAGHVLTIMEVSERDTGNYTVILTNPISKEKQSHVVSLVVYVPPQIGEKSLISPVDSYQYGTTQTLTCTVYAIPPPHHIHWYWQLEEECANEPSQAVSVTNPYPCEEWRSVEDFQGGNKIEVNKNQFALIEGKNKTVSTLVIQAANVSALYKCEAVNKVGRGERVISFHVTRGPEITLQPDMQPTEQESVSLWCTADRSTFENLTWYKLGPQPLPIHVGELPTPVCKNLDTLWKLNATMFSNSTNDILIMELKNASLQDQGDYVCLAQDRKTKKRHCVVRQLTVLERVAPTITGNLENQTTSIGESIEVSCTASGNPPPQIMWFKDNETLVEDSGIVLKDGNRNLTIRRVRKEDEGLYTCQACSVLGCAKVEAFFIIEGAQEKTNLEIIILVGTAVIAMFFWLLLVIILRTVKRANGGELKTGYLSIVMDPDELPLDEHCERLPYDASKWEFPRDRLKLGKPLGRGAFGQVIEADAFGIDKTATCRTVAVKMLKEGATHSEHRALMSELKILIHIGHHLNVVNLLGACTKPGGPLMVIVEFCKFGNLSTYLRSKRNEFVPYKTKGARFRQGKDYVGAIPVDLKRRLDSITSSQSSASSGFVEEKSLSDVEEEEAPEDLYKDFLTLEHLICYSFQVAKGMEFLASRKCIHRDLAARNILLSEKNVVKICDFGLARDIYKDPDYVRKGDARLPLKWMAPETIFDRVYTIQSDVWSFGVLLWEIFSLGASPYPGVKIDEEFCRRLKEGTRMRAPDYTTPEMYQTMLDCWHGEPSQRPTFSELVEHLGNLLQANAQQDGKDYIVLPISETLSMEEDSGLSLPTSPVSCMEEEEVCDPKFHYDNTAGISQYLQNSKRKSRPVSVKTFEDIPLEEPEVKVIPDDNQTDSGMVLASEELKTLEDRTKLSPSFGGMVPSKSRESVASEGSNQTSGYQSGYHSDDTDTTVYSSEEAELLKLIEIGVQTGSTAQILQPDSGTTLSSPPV

[5] = molecular target: Activated CDC42 kinase 1 (Homo sapiens) (UniProt Q07912); assay: Inhibition of recombinant human N-terminal GST-tagged ACK1 (1 to 389 residues) expressed in baculovirus infected Sf21 insect cells at 1000 nM using poly (Glu, Tyr)4:1 as substrate measured after 1 hr by ELISA relative to control; summary of the method: as §2
[6] = molecular target: Ephrin type-A receptor 2 (Homo sapiens) (UniProt P29317); assay: Inhibition of recombinant human N-terminal His6-tagged EphA2 (596 to 900 residues) expressed in baculovirus infected Sf21 insect cells at 1000 nM using poly (Glu, Tyr)4:1 as substrate measured after 1 hr by ELISA relative to control; summary of the method: as §2
[7] = molecular target: Vascular endothelial growth factor receptor 2 (Homo sapiens) (UniProt P35968); assay: Inhibition of recombinant human VEGFR2 (D1-7) expressed in Spodoptera frugiperda insect cells at 100 nM using poly (Glu, Tyr)4:1 as substrate measured after 1 hr by ELISA relative to control; summary of the method: as §1
[8] = AUC (0 to t) in Sprague-Dawley rat at 5 mg/kg, po administered via gavage by LC-MS/MS analysis; type: ADME, organism-based; conditions: in vivo
Summary of the method: (§3)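 Male SD rats (200 ± 20 g) were fasted 12 h with free access to water, n = 3 per group. One group received 2 mg/kg iv in DMSO/EtOH/PEG300/saline (5/5/40/50). The other received 5 mg/kg by oral gavage in DMSO/HPMC (5/95). Femoral-vein plasma was taken at 15–1440 min, methanol-precipitated with internal standard, and measured by LC–MS/MS. Noncompartmental analysis; AUC by trapezoidal method.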

[9] = molecular target: Platelet-derived growth factor receptor alpha (Homo sapiens) (UniProt P16234); assay: Inhibition of recombinant human N-terminal His6-tagged PDGFRalpha (550 to end residues) expressed in baculovirus infected Sf21 insect cells at 1000 nM using poly (Glu, Tyr)4:1 as substrate measured after 1 hr by ELISA relative to control; summary of the method: as §1
[10] = molecular target: T1, Fibroblast growth factor receptor 4; assay: Inhibition of recombinant human N-terminal His6-tagged FGFR4 (442 to 755 residues) expressed in baculovirus infected Sf21 insect cells at 100 nM using poly (Glu, Tyr)4:1 as substrate measured after 1 hr by ELISA relative to control; summary of the method: as §2
[11] = molecular target: Fibroblast growth factor receptor 3 (Homo sapiens, UniProt P22607); assay: Inhibition of recombinant human N-terminal His6-tagged FGFR3 (447 to 761 residues) expressed in baculovirus infected Sf21 insect cells at 100 nM using poly (Glu, Tyr)4:1 as substrate measured after 1 hr by ELISA relative to control; summary of the method: as §2
[12] = Clearance in Sprague-Dawley rat at 2 mg/kg, iv administered […] by LC-MS/MS analysis; type: ADME, organism-based; conditions: in vivo; summary of the method: as §3
[13] = molecular target: Focal adhesion kinase 1 (Homo sapiens) (UniProt Q05397); assay: Inhibition of recombinant human N-terminal His6-tagged FAK (411 to 686 residues) expressed in baculovirus infected Sf21 insect cells at 1000 nM using poly (Glu, Tyr)4:1 as substrate measured after 1 hr by ELISA relative to control; summary of the method: as §2
[14] = molecular target: Vascular endothelial growth factor receptor 1 (Homo sapiens) (UniProt P17948); assay: Inhibition of recombinant human VEGFR1 expressed in Spodoptera frugiperda insect cells at 100 nM using poly (Glu, Tyr)4:1 as substrate measured after 1 hr by ELISA relative to control; summary of the method: as §1
Chain of Vascular endothelial growth factor receptor 1 (Homo sapiens) (P17948 whole entry): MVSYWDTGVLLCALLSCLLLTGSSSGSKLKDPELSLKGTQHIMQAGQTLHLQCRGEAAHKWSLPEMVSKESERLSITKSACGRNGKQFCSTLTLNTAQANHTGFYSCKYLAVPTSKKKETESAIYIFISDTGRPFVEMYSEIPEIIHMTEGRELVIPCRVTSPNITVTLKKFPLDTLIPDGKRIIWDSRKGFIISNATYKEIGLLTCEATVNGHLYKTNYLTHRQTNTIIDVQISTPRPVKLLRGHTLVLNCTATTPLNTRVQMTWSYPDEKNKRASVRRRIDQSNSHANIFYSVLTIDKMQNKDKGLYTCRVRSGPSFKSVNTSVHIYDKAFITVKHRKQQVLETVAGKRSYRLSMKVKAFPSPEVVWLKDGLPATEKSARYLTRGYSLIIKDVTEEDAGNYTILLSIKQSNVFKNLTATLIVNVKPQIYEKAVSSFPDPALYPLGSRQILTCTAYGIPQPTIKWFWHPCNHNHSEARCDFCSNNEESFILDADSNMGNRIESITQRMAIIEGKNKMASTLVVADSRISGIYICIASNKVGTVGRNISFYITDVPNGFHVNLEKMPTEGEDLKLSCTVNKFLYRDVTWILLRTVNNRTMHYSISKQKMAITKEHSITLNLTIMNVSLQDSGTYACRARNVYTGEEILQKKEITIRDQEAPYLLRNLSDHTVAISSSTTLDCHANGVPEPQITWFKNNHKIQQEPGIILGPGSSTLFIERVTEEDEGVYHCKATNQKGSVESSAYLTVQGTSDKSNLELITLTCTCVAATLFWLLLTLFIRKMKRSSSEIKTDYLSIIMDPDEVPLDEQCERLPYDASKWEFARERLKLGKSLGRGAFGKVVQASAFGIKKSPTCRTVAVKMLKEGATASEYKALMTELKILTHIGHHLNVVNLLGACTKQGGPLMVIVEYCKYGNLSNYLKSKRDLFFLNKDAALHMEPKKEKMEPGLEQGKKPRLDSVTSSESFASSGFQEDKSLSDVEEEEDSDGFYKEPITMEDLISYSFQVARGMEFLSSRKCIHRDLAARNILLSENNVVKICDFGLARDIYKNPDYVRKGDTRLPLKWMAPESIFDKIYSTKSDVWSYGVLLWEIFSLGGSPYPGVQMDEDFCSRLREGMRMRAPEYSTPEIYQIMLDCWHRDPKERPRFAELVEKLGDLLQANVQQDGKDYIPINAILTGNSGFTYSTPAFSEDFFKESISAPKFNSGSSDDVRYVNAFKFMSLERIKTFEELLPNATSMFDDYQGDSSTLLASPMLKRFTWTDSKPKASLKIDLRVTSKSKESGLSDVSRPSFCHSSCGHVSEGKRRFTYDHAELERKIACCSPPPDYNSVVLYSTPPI

[15] = molecular target: Vascular endothelial growth factor receptor 1 (Homo sapiens) (UniProt P17948); assay: Inhibition of recombinant human VEGFR1 expressed in Spodoptera frugiperda insect cells at 10 nM using poly (Glu, Tyr)4:1 as substrate measured after 1 hr by ELISA relative to control; summary of the method: as §1
[16] = molecular target: Epidermal growth factor receptor (Homo sapiens) (UniProt P00533); assay: Inhibition of recombinant human N-terminal GST-tagged EGFR (696 to end residues) expressed in baculovirus infected Sf21 insect cells at 100 nM using poly (Glu, Tyr)4:1 as substrate measured after 1 hr by ELISA relative to control; summary of the method: as §2
[17] = molecular target: c-KIT (Homo sapiens, UniProt P10721); assay: Inhibition of recombinant human N-terminal GST-tagged c-KIT (544 to end residues) expressed in baculovirus infected Sf21 insect cells at 100 nM using poly (Glu, Tyr)4:1 as substrate measured after 1 hr by ELISA relative to control; conditions: probe poly (Glu, Tyr)4:1; summary of the method: as §2
[18] = molecular target: Vascular endothelial growth factor receptor 2 (Homo sapiens) (UniProt P35968); assay: Inhibition of recombinant human VEGFR2 (D1-7) expressed in Spodoptera frugiperda insect cells at 1000 nM using poly (Glu, Tyr)4:1 as substrate measured after 1 hr by ELISA relative to control; summary of the method: as §1
[19] = AUC (0 to t) in Sprague-Dawley rat at 2 mg/kg, iv administered […] by LC-MS/MS analysis; type: ADME, organism-based; conditions: in vivo; summary of the method: as §3
[20] = molecular target: Macrophage colony-stimulating factor 1 receptor (Mus musculus) (UniProt P09581); assay: Inhibition of CSF1R in CSF1-stimulated mouse RAW264.7 cells assessed as reduction in AKT phosphorylation preincubated for 6 hrs followed by CSF1 stimulation and measured after 20 mins by Western blot analysis; type: cell-based
Summary of the method: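 RAW264.7 cells were plated in six-well plates overnight, treated with compound for 6 h, then stimulated with CSF-1 100 ng/mL for 20 min. Lysates were normalized by BCA, run on 10% SDS-PAGE, and blotted with antibodies to phospho-CSF1R (Tyr723), CSF1R, phospho-Akt (Ser473), Akt and actin.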

## Cc1ccc(C(=O)Nc2ccc(Cl)cc2)cc1C#Cc1cc(-c2cnn(C)c2)cnc1N
[1]
  inhibition: 4.2%
[2]
  inhibition: 0%
[3]
  inhibition: 7.4%
[4]
  inhibition: 23.2%
[5]
  inhibition: 30.9%
[6]
  inhibition: 92.3%
[7]
  inhibition: 83.6%
[8]
  AUC(0-t): 634 ng·h/mL
[9]
  inhibition: 92.6%
[10]
  inhibition: 0%
[11]
  inhibition: 0%
[12]
  clearance: 46 mL/min/kg
[13]
  inhibition: 10.8%
[14]
  inhibition: 78.5%
[15]
  inhibition: 36.2%
[16]
  inhibition: 7.4%
[17]
  inhibition at 1 h, 0.1 µM: 100%
[18]
  inhibition: 95.5%
[19]
  AUC(0-t): 729 ng·h/mL
[20]
  inhibition: Dose-dependent effect
